Source: ChEMBL document CHEMBL1152856, “Design, synthesis and molecular modeling study of acylated 1,2,4-triazole-3-acetates with potential anti-inflammatory activity” (Eur J Med Chem, 2009)

Key:
[1] = system: Rattus norvegicus; assay: Antiinflammatory activity in albino rat assessed as inhibition of carrageenan-induced paw edema at 5 mg/kg, po administered 30 mins before carrageenan challenge measured after 1 hr; type: functional
Procedure, shortened: (§1)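 Rats dosed orally with compound suspended in 0.5% carboxymethyl cellulose; controls got CMC vehicle. 30 min later, 0.1 mL freshly prepared 1% carrageenan in normal saline injected subplantar into right hind paw. Paw thickness measured at 60, 120 and 180 min after dosing. Result given as % inhibition of edema ± S.E.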

[2] = system: Rattus norvegicus; assay: Antiinflammatory activity in albino rat assessed as inhibition of carrageenan-induced paw edema at 5 mg/kg, po administered 30 mins before carrageenan challenge measured after 3 hrs; type: functional; procedure, shortened: as §1
[3] = system: Rattus norvegicus; assay: Antiinflammatory activity in albino rat assessed as inhibition of carrageenan-induced paw edema at 5 mg/kg, po administered 30 mins before carrageenan challenge measured after 2 hrs; type: functional; procedure, shortened: as §1
[4] = Toxicity in ip dosed albino mouse assessed as mortality after 24 hrs; type: organism-based; settings: in vivo
Procedure, shortened: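 Adult male albino mice (25-30 g), groups of five, given graded doses intraperitoneally. Mortality per group recorded 24 h after injection. LD50 calculated by a graphical method.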

[5] = system: Rattus norvegicus; assay: Gastrointestinal toxicity in albino rat assessed as ulcer index at 100 mg/kg, po after 6 hrs; type: organism-based; design: dose 100 mg/kg, route oral; settings: in vivo
Procedure, shortened: (§2)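 Oral dosing by stomach tube with suspensions in 0.5% w/v aqueous carboxymethyl cellulose (10, 50, 100 mg/kg); controls got equal volume of vehicle. Rats killed at 6 h, stomachs opened along greater curvature, washed, mucosa examined by stereomicroscope. Ulcer = lesion ≥0.5 mm; five patches = 1 mm. Ulcer index = summed lesion lengths divided by animal number; groups of 6.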

[6] = system: Rattus norvegicus; assay: Gastrointestinal toxicity in albino rat assessed as ulcer index at 50 mg/kg, po after 6 hrs; type: organism-based; design: dose 50 mg/kg, route oral; settings: in vivo; procedure, shortened: as §2
[7] = system: Rattus norvegicus; assay: Gastrointestinal toxicity in albino rat assessed as ulcer index at 10 mg/kg, po after 6 hrs; type: organism-based; design: dose 10 mg/kg, route oral; settings: in vivo; procedure, shortened: as §2

| Structure (SMILES) | inhibition in vivo at 5 mg/kg [1] [%] | inhibition in vivo at 5 mg/kg [2] [%] | inhibition in vivo at 5 mg/kg [3] [%] | LD50 at 24 h [4] [mg/kg] | UI [5] | UI [6] | UI [7] |
| --- | --- | --- | --- | --- | --- | --- | --- |
| CCOC(=O)Cc1nc(N)n(C(=O)c2ccccc2)n1 | 31.6 | 57.5 | 38.5 | – | – | – | – |
| Nc1nc(CC(=O)O)n[nH]1 | 22.3 | 48.1 | 29.5 | – | – | – | – |
| CCOC(=O)Cc1nc(N)n(C(=O)c2ccc(Br)cc2)n1 | 34.8 | 64.1 | 43 | 120 | – | – | – |
| CCOC(=O)Cc1nc(N)n(C(=O)c2ccc(OC)cc2)n1 | 32.8 | 60 | 41.5 | – | – | – | – |
| CCOC(=O)Cc1nc(N)n(C(=O)c2ccc([N+](=O)[O-])cc2)n1 | 36.1 | 68.2 | 46.3 | 90 | – | – | – |
| CCOC(=O)Cc1nc(N)n(C(=O)c2ccc(Cl)cc2)n1 | 34.2 | 62.8 | 42.3 | 130 | 0.75 | 0.5 | 0 |
| CCOC(=O)Cc1n[nH]c(NC(=O)c2ccc([N+](=O)[O-])cc2)n1 | 32.6 | 59.8 | 42.1 | – | – | – | – |
| CCOC(=O)Cc1n[nH]c(NC(=O)c2ccc(OC)cc2)n1 | 30.2 | 56 | 38.2 | – | – | – | – |
| CCOC(=O)Cc1n[nH]c(N)n1 | 25 | 51.8 | 33.6 | – | – | – | – |
| CCOC(=O)Cc1n[nH]c(NC(=O)c2ccc(Br)cc2)n1 | 31.3 | 58.8 | 40.4 | – | – | – | – |
| CCOC(=O)Cc1n[nH]c(NC(=O)c2ccccc2)n1 | 26.8 | 55.3 | 36.2 | – | – | – | – |
| CCOC(=O)Cc1n[nH]c(NC(=O)c2ccc(Cl)cc2)n1 | 31.1 | 58.5 | 39.1 | – | 0.75 | 0 | 0 |
| COc1ccc2c(c1)c(CC(=O)O)c(C)n2C(=O)c1ccc(Cl)cc1 [INDOMETHACIN] | 31.5 | 60.8 | 40.1 | 50 | 2.1 | 1.9 | 2.5 |
